Consider 20 molecules from ChEMBL document CHEMBL1125078, “Synthesis and evaluation of novel electrophilic nitrofuran carboxamides and carboxylates as radiosensitizers and bioreductively activated cytotoxins” (1990).

The subject of assay [1] is V79-379A (Chinese hamster lung fibroblasts). As to the kind of experiment: Cytotoxicity in nitrogen (MMT assay).
Assay [2] has the same test system. As to the kind of experiment: Cytotoxicity in air (MMT assay).
Assay [3] is described as follows: Molar concentration required to give a sensitizer enhancement ratio of 1.6 in hypoxic […] (V79) cells. Type of assay: functional, Cricetulus griseus. Summed up: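 Hypoxic Chinese hamster V79-379A cells irradiated in vitro with compound present; C1.6 = molar concentration of compound giving a sensitizer enhancement ratio of 1.6.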
Assay [4] in a line: Differential toxicity expressed as the ratio of C50 (air) to C50 (nitrogen). Type of assay: functional. An outline of the steps: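 Differential toxicity = C50(air)/C50(N2), with each C50 from the MTT assay on V79-379A cells under air or nitrogen; mean of at least three experiments.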
Assay [5] is described as follows: Compound was tested for persistent physical or behavioral effects in C3H/He mice. It is filed as functional, Mus musculus. An outline of the steps: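 Toxicity screen in C3H/He mice: single injection as PBS (pH 7.3) solution or suspension, 0.5 or 1.0 mL per 25 g body weight, doses raised until solubility or toxicity limited; animals watched for acute, severe or persistent physical or behavioural changes (e.g. piloerection, respiration rate, locomotor activity for about 1 h).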

Regarding `O=[N+]([O-])c1nccn1CC(O)CN1CC1` (configuration not stated), the results for the C50 in assay [1] and in assay [2] were 0.0045 mM and 0.3 mM, respectively. Besides, in assay [3], the C1.6 was determined as 0.1 mM. Besides, the d tox in assay [4] was found to be 66.6.
Regarding `O=C(/C=C/c1ccc([N+](=O)[O-])o1)NCC1CO1` (configuration not stated), the results for the C50 in assay [1] and in assay [2] were 0.01 mM and 0.03 mM, respectively. The C1.6 in assay [3] turned out to be 0.008 mM. For the same molecule, the d tox in assay [4] turned out to be 3. The Max dose in assay [5] was 25 mM/kg.
In the case of `C=CCOC(=O)c1ccc([N+](=O)[O-])o1`, the C50 in assay [1] was 0.025 mM; in assay [2], 0.1 mM. In addition, the C1.6 in assay [3] is listed as 0.05 mM. The d tox in assay [4] came out at 4.
In the case of `Br.C[C@H](Br)[C@H](C)NCC(O)CNC(=O)c1ccc([N+](=O)[O-])o1` (some centres not stated), the C50 in assay [1] came to 0.025 mM; in assay [2] it was 0.14 mM. Further, the C1.6 in assay [3] was determined as 0.03 mM. Also, the d tox in assay [4] turned out to be 5.6.
Regarding `CC1(C)CN1CC(O)CNC(=O)c1ccc([N+](=O)[O-])o1` (configuration not stated), the C50 in assay [1] was found to be 0.075 mM; in assay [2], 0.15 mM. The C1.6 in assay [3] is on record as 0.04 mM. In addition, the d tox in assay [4] stood at 2.
Consider `Br.O=[N+]([O-])c1nccn1CC(O)CNCCBr` (configuration not stated), for which the C50 in assay [1] was determined as 0.09 mM; in assay [2], 2.3 mM. Further, in assay [3], the C1.6 is 0.1 mM. In assay [4], the d tox turned out to be 25.6.
For `COCC(O)Cn1ccnc1[N+](=O)[O-]` (configuration not stated) [MISONIDAZOLE], the C50 in assay [1] came out at 4 mM; in assay [2], 45 mM. Further, in assay [3], the C1.6 was determined as 0.3 mM. Besides, in assay [4], the d tox is 11.3.
Consider `C=CCNC(=O)c1ccc([N+](=O)[O-])o1`, for which the figures for the C50 in assay [1] and in assay [2] were 0.045 mM and 0.08 mM, respectively. Further, the C1.6 in assay [3] is recorded as 0.05 mM. Further, the d tox in assay [4] was found to be 1.8.
Regarding `Br.NC(=O)N/N=C/c1ccc([N+](=O)[O-])o1`, the C50 in assay [1] is given as 0.2 mM; in assay [2], 1.7 mM. The C1.6 in assay [3] is listed as 0.05 mM. The d tox in assay [4] was 8.5.
Consider `CC(C)(CO)NC(=O)c1ccc([N+](=O)[O-])o1`, for which the C50 stood at 0.12 mM in assay [1] and 0.25 mM in assay [2]. The C1.6 in assay [3] turned out to be 0.05 mM. Also, the d tox in assay [4] was 2.1. Also, the Max dose in assay [5] was 100 mM/kg.
For the molecule `C=CCNC(=O)c1cc([N+](=O)[O-])c(C)o1`, the C50 in assay [1] came out at 0.03 mM; in assay [2], 0.015 mM. Moreover, the d tox in assay [4] is 0.5.
On to `O=C(NCC1CO1)c1ccc([N+](=O)[O-])o1` (configuration not stated), for which the C50 in assay [1] and in assay [2] was 0.05 mM each time. Moreover, the C1.6 in assay [3] worked out at 0.02 mM. For the same molecule, the d tox in assay [4] came out at 1. Further, the Max dose in assay [5] was 50 mM/kg.
Regarding `C[C@@H]1[C@H](C)N1CC(O)CNC(=O)c1ccc([N+](=O)[O-])o1` (some centres not stated), the figures for the C50 in assay [1] and in assay [2] were 0.02 mM and 0.06 mM, respectively. The C1.6 in assay [3] is reported as 0.05 mM. Besides, the d tox in assay [4] turned out to be 3.
Turning to `C[C@@H]1[C@H](C)N1CC(O)CNC(=O)C1OC1c1ccc([N+](=O)[O-])o1` (some centres not stated), the C50 in assay [1] and in assay [2] was 0.012 mM throughout. Also, the C1.6 in assay [3] is 0.025 mM. Moreover, the d tox in assay [4] was 1.
For `CC1(C)CN1C(=O)c1ccc([N+](=O)[O-])o1`, the C50 in assay [1] and in assay [2] was 0.18 mM each time. Also, the C1.6 in assay [3] is listed as 0.1 mM. In addition, the d tox in assay [4] was found to be 1.
`C=CCNC(=O)/C=C/c1ccc([N+](=O)[O-])o1`: the values for the C50 in assay [1] and in assay [2] were 0.025 mM and 0.06 mM, respectively. Besides, the C1.6 in assay [3] came out at 0.03 mM. For the same molecule, the d tox in assay [4] was 2.4.
For `C=CCNC(=O)c1cc([N+](=O)[O-])oc1C`, in that order: 0.8 mM, 0.35 mM, 0.075 mM and 0.4.
Taken in the same sequence, the figures for `CC1(C)CN1CC(O)CNC(=O)/C=C/c1ccc([N+](=O)[O-])o1` (configuration not stated) were 0.01 mM, 0.045 mM, 0.008 mM and 4.5.
As for `Cc1oc([N+](=O)[O-])cc1C(=O)NCC1CO1` (configuration not stated), the C50 in assay [1] and in assay [2] was 0.1 mM throughout. Moreover, the C1.6 in assay [3] stood at 0.04 mM. Besides, in assay [4], the d tox stood at 1.
Take `C[C@@H]1[C@H](C)N1CC(O)CNC(=O)/C=C/c1ccc([N+](=O)[O-])o1` (some centres not stated): the C50 in assay [1] was 0.04 mM; in assay [2], 0.07 mM. The C1.6 in assay [3] came to 0.035 mM. Also, in assay [4], the d tox turned out to be 1.8.
